Test results published in paper PMC2753403 (Journal of the American Chemical Society, 2009).
Where “and” joins values, the source holds several entries; their conditions need not be identical. Equal entries are not always repeated. Where two headings read alike, the source gives them in different places.

Tests used:
[1] = tested on: human tumor cell lines: MCF-7, NCI-H460 and SF-268; test: FOH/GGOH rescue of cell growth inhibition; format: cell-based; conditions: for rescue from growth inhibition by GGOH: 20 μM GGOH added; for rescue from growth inhibition by FOH: 20 μM FOH added
Method in brief: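 Cells were grown in RPMI-1640 with 10% FBS and 2 mM L-glutamine at 37°C, 5% CO2. They were seeded at 5,000 cells/well with test compound added, and each well also received FOH or GGOH from ethanol stocks at a fixed 20 μM. After 4 days, growth was read by MTT.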

mouse fetal metatarsal = test: Mouse fetal metatarsal 45Ca2+ release inhibition assay; conditions: read-out: IC50, 45Ca2+ release inhibition
Human FPPS = target: T1, Human FPPS (Homo sapiens, UniProt P14324); test: Human FPPS inhibition; format: biochemical
T1 sequence (P14324 1-419): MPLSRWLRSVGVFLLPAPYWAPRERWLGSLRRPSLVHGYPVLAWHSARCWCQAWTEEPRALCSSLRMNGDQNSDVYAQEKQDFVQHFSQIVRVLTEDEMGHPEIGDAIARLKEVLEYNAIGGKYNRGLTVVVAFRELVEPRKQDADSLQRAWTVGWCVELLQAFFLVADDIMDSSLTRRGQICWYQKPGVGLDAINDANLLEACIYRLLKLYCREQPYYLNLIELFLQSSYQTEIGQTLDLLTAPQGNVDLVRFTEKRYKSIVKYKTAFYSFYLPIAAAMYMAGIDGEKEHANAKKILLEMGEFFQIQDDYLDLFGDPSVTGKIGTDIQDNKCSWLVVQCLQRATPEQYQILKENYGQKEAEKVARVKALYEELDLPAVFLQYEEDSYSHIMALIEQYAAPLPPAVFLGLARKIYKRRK
Method in brief: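 Recombinant human FPPS condensed geranyl diphosphate with isopentenyl diphosphate, followed by a continuous spectrophotometric phosphate-release assay. Buffer was 50 mM Tris-HCl, 1 mM MgCl2, pH 7.4. Enzyme and test compound were preincubated 30 min at 20°C. IC50 came from a dose-response curve fit.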

[2] = tested on: human tumor cell lines: MCF-7, NCI-H460 and SF-268; test: Tumor cell growth inhibition; format: cell-based
Method in brief: (§1)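 Cells were grown in RPMI-1640 with 10% FBS and 2 mM L-glutamine at 37°C, 5% CO2, 100% humidity, and seeded at 5,000 cells/well. Test compound came from 0.01 M water stocks as a half-log serial dilution series (0.316 mM to 0.1 pM) prepared before addition. Plates ran 4 days, then MTT dose-response.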

SK-ES-1 sarcoma cells = test: SK-ES-1 sarcoma mouse xenograft; format: in vivo; conditions: athymic nude mice, 5 μg daily intraperitoneal, 30 days
Method in brief: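 Four 6-week-old athymic nude mice each received 1.5×10^7 human SK-ES-1 cells subcutaneously in the right flank. Treatment was daily intraperitoneal test compound (5 μg) for 30 days, or physiological saline. Tumor diameters and body weight were measured weekly, and volume = (smallest diameter)2 × (largest diameter)/2. Statistics used one-way ANOVA with Fisher's PLSD, with p < 0.05 taken as significant.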

MCF-7 = MCF-7 cell growth inhibition; format: cell-based; conditions: Homo sapiens, MCF7, 96 h, read-out: IC50, tumor cell growth inhibition
Method in brief: as §1

MDA-MB-231 cells = test: Matrigel invasion assay; format: cell-based, human; conditions: 24 hours treatment, up to 10 μM
[3] = 14C-labelled olpadronate displacement bone-binding model; conditions: fetal mouse metatarsals, Figure 8b
breast cancer patients = conditions: Phase III, 1803 breast cancer patients, zoledronate (+hormone) therapy; cited from earlier work
[4] = mouse fetal metatarsal, Figure 8a

| IC50 (mouse fetal metatarsal; [4]) | SMILES | rescue from growth inhibition by GGOH [1] | rescue from growth inhibition by FOH [1] | IC50 (MCF-7) [nM] | further results |
| --- | --- | --- | --- | --- | --- |
|  | CC(C)=CCCC(C)=CCC(CC=C(C)CCC=C(C)C)(P(=O)(O)O)P(=O)(O)O [1,1-digeranylmethylene bisphosphonate, reference compound] | rescue by GGOH |  |  |  |
| 2900 nM and ~2900 nM | CCCCCCCCCCOc1ccc[n+](CC(P(=O)([O-])O)P(=O)(O)O)c1 (centres unmarked) [BPH-715] | no rescue by either FOH or GGOH | no rescue by either FOH or GGOH |  | IC50 in tumor cell growth inhibition, fold lower than zoledronate ([2]; versus zoledronate): ~ 100 fold; weight loss or other adverse effect (SK-ES-1 sarcoma cells): no weight loss or other adverse effect observed |
| ~1300 nM | CCCCCCCCCCCCOc1ccc[n+](CC(P(=O)(O)O)P(=O)(O)O)c1 [BPH-716] |  |  |  | activity in the cell assays compared with BPH-715 ([2]; growth inhibition and Matrigel invasion assays): about the same activity as BPH-715 |
|  | NCCC(O)(P(=O)(O)O)P(=O)(O)O [pamidronate] |  |  | ~140000 |  |
|  | O=P(O)(O)C(O)(Cn1ccnc1)P(=O)(O)O [zoledronate] | only a partial rescue by GGOH |  | ~15000 | effect on MDA-MB-231 invasion (MDA-MB-231 cells): essentially no effect even at 10 μM; reduction in tumor cell growth (tumor volume) (SK-ES-1 sarcoma cells): significant (p < 0.01) reduction in tumor cell growth versus control; IC50 (mouse fetal metatarsal; Mus musculus): ~100 nM; displacement of bound 14C-labelled olpadronate [3]: far more effective in displacing this bound bisphosphonate than are the lipophilic species; reduced risk of cancer returning, or death (breast cancer patients): 36% |

| SMILES | IC50 (mouse fetal metatarsal; [4]) | rescue from growth inhibition by GGOH [1] | rescue from growth inhibition by FOH [1] | IC50 (MCF-7) [nM] | further results |
| --- | --- | --- | --- | --- | --- |
| O=P(O)(O)C(O)(Cc1cccc(-c2cccc(NS(=O)(=O)c3ccc4ccccc4c3)c2)c1)P(=O)(O)O [BPH-675] | ~30000 nM | almost fully reversed by addition of 20 μM GGOH | FOH has no effect |  | FPPS inhibition (in words) (Human FPPS): very weak |
